Screens (PubChem BioAssay)
PfGluPho inh: PfG6PD (Plasmodium falciparum) enzyme inhibition; PfGluPho enzyme, NADPH resazurin-diaphorase fluorescence; 0.78% of 350,000 active; AID 504690; inhibition, % at 20 µM;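 active means inhibition reaching at least a set limit at 20 µM in the primary screen, cut at about 59% in these data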;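 further: 0% = DMSO wells with substrate and 100% = DMSO wells lacking glucose-6-phosphate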
HKDC1 inh: HKDC1 (human) hexokinase inhibition; 0.16% of 340,000 active; Q2TB90; recombinant HKDC1, G6PDH/diaphorase resazurin coupled fluorescence; inhibition, % at 20 µM;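 active means inhibition above about 35% when tested at 20 µM, limit read from the data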;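 further: plate controls were DMSO wells with enzyme for no effect and DMSO wells lacking enzyme for full effect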
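Test system: recombinant HKDC1 (HK5) hexokinase enzyme, produced in-house / Doses: 20 µM test compound, 1% DMSO / Timing: 90 min, room temperature / Detection: G6PDH/diaphorase-coupled fluorescence, 1 mM NADP, 100 µM resazurin, 525/613 nm / Control set: DMSO wells with and without enzyme mix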
Exocytosis inh: lytic granule exocytosis inhibition; TALL-104 LAMP-1 surface exposure, flow cytometry; cells stimulated with thapsigargin and PMA; inhibition, % at 10 µM; 0.66% of 360,000 active; AID 651702;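 active means inhibition above about 55%, limit read from the data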
ABHD5-PLIN5 inh: blocks binding of human ABHD5 to perilipin-5. Q00G26+Q8WTS1. Split G. princeps luciferase complementation, luminescence, 4 h. inhibition, % at 4 µM. 0.78% of 360,000 active. AID 602281;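 active means inhibition above the mean inhibition across every tested compound plus 3 SD, cut at about 22% in these data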;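 further: 0% = DMSO only wells and the 100% control is not disclosed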
ABHD5-PLIN5 conf: ABHD5-PLIN5 interaction inhibition, confirmed; AID 651612; 67% of 2,200 active; biochemical ABHD5-PLIN5 interaction, luminescence; inhibition, % at 4 µM; shares compounds with ABHD5-PLIN5 inh; in the data active means inhibition above about 23%;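 further: 0% = DMSO vehicle wells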
HNF4 split-luc: HNF4 split-luciferase signal hit, counter-screen; shares compounds with ABHD5-PLIN5 inh; HNF4 dimerization, luminescence, biochemical; inhibition, % at 4 µM; 77% of 2,200 active; AID 651674;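 active means mean inhibition across replicate wells exceeding the computed hit threshold, cut at about 13% in these data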;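 further: light from luciferase halves that rejoin when HNF4 fusion proteins dimerize; 0% = DMSO only wells and the 100% control is not given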
Target sequence (P41235 whole entry, looked up, the tested form may be a part): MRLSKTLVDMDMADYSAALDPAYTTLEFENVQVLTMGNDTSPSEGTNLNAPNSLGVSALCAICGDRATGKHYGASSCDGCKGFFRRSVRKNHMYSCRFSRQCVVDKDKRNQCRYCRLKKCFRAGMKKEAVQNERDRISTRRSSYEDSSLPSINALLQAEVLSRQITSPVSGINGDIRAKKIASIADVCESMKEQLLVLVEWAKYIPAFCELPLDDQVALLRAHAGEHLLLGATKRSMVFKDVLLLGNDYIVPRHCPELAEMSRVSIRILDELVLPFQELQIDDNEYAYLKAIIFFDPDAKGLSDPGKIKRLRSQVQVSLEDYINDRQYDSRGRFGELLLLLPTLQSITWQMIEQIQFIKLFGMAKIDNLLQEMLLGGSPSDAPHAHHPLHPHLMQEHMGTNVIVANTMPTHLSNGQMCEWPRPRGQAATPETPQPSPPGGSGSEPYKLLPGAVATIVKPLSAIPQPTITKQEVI
An asterisk follows results filed as active; . = not tested or not shown. An excerpt weighted towards active compounds, which were near 2.2% of everything screened.

SMILES	PfGluPho inh	HKDC1 inh	Exocytosis inh	ABHD5-PLIN5 inh	ABHD5-PLIN5 conf	HNF4 split-luc
BrC(=C\c1ccccc1)/C=N/n1cnnc1	3.6	-0.8	3.2	38.0*	42.2*	44.6*
C#CC(=O)N(c1cc(OC)ccc1OC)C(C(=O)NC1CCCC1)c1cccs1 (stereo not given)	0.8	24.3	21.3	32.5*	45.0*	44.7*
Cn1ccc2c(-c3ccc(C(=O)O)cc3)cc3c(c21)C1CCC3C1 (stereo not given)	.	.	4.2	-5.5	.	.
CCCn1cnc2cc(NC(=O)c3cccs3)ccc21	10.9	-3.5	0.6	5.6	.	.
CCN1CCN(c2cc(C)c3cc(NC(=S)N4CCOCC4)ccc3n2)CC1	-2.1	18.6	1.5	5.7	.	.
CC(C)C(NS(=O)(=O)c1ccccc1)C(=O)OCc1cc([N+](=O)[O-])cc2c1OCOC2 (stereo not given)	9.3	-4.7	-1.8	44.9*	3.8	6.0
O=C(O)c1ccc(S(=O)(=O)c2ccc([N+](=O)[O-])cc2[N+](=O)[O-])cc1	26.3	17.4	-5.5	42.3*	68.3*	110.2*
Fc1cccc(F)c1/C=C/c1ccc2ccccc2n1	15.8	-6.3	-1.5	-5.7	.	.
COc1cccc(/C=C2\CCc3ccccc3C2=O)c1	-2.8	17.7	-8.1	7.2	.	.
COCOc1cc(O)c(C(=O)/C=C/c2ccccc2)c(OCOC)c1	8.8	7.7	-2.1	41.1*	69.4*	62.6*
Oc1c(C(c2ccccc2)N2CCCCC2)ccc2ccccc12 (stereo not given)	50.1	.	16.6	37.6*	96.1*	47.7*
Cc1ccc(NC(CC(=O)c2ccccc2)c2ccc(F)cc2)cc1 (stereo not given)	27.9	-4.6	-3.4	-4.1	.	.
COCc1cc(C)nc2sc(C(=O)OC(C)C)c(N)c12	0.1	0.6	-12.7	1.5	.	.
Cc1ccc(CN(C)C(=O)CCc2nc3sc4c(c3c(=O)[nH]2)CCCC4)o1	33.8	2.5	-3.3	32.2*	17.4	28.6*
N=c1c(C(=O)NCc2ccco2)cc2c(=O)n3ccccc3nc2n1CC1CCCO1 (stereo not given)	25.0	-0.4	-1.2	27.9*	9.9	12.1
Cc1cccc(C=CC(=O)c2ccccc2)c1	16.1	7.4	-21.0	26.7*	56.6*	44.0*
CN(Cc1ccco1)C(=O)CCc1nc2sc3c(c2c(=O)[nH]1)CCCC3	-0.1	1.6	-4.5	23.6*	26.4*	42.7*
COc1cc(OC)cc(-n2nnnc2SCC(=O)N2CCCC2)c1	9.0	-6.6	35.6	10.2	.	.
O=C(CCn1c(=O)oc2cc(Cl)ccc21)Nc1ccc(N2CCOCC2)cc1	-9.3	2.8	-2.4	-7.5	.	.
O=C(CN1CCc2cc3c(cc2C1)OCCCO3)Nc1c(F)cccc1F	-4.6	-2.8	-3.7	3.1	.	.
CC(O)c1ccc(Oc2cnccn2)cc1 (stereo not given)	-1.9	-5.7	-5.1	-3.2	.	.
O=C(Nc1ccccc1N1CCCCC1)c1ccc(-c2cccc(Cl)c2)o1	12.2	-11.9	5.2	2.6	.	.
O=C1OC(c2ccc(Cl)cc2)=N/C1=C\C=C\c1ccco1	4.3	5.2	-0.8	52.8*	18.1	17.3*
COC(=O)c1cc(=O)n(Cc2cccs2)c(=NCc2cccs2)s1	2.0	-8.3	3.0	-3.2	.	.
Clc1ccc2nc(-c3ccco3)c(Cc3ccccc3)n2c1	.	.	45.6	55.1*	57.6*	72.4*
COc1cccc(N(C(=O)CCl)C(C(=O)NCCc2ccccc2)c2cccs2)c1 (stereo not given)	0.6	16.3	14.2	14.8	.	.
O=C1c2ccccc2NC(c2ccc(-c3ccc(F)cc3)o2)N1O (stereo not given)	-28.8	-2.4	3.4	38.1*	13.7	13.0*
COc1ccc(OCc2cn(CC(=O)c3ccc(O)cc3)nn2)cc1	-4.6	28.0	6.8	23.6*	60.1*	30.2*
O=C(O)/C=C/C(=O)c1ccc2c(c1)NC(=O)CO2	20.9	-1.1	-2.3	90.1*	90.9*	104.8*
